Where a name gives a salt, the structure may show the parent alone.

What all share (assay type): functional
What all share (details): Homo sapiens

The subject of test [1] is PMNL. Nature of the test: Inhibition of Superoxide radical scavenging activity in 40% EtOH at 0.1 mM in PMA-stimulated PMN. The method, boiled down:
(§1)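 Human PMNs were isolated by Percoll gradient (density 1.080 g/mL) from fresh venous blood of a single volunteer and suspended in PAG-CM buffer (PIPES pH 7.4, HSA, glucose, 1 mM CaCl2/MgCl2). 1 × 10⁶ cells were preincubated 5 min with compound in water or 40% EtOH, then stimulated with PMA (1 ng/mL). Superoxide was spin-trapped with DEPMPO (10 mM) and read by X-band EPR. Results are mean % signal inhibition, N=3 per formulation except one N=1.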

In test [2] the test system is PMNL. Nature of the test: Inhibition of Superoxide radical scavenging activity in water at 0.1 mM in PMA-stimulated PMN. In a few lines: as §1
Test [3] has as its system PMNL. The test is described as follows: Inhibition of Superoxide radical scavenging activity in water at 1.0 mM in PMA-stimulated PMN. In a few lines:
as §1

The subject of test [4] is PMNL. Nature of the test: Inhibition of Superoxide radical scavenging activity in water at 3.0 mM in PMA-stimulated PMN. In a few lines: as §1
For test [5], the system named is PMNL. Nature of the test: Inhibition of Superoxide radical scavenging activity in water at 5.0 mM in PMA-stimulated PMN. The method, boiled down:
as §1

For orientation: inhibition means the relative decrease from the control value, in per cent. Low values mean a weak effect, high ones a strong effect. Turning to `CC1=CC(OP(=O)(O)O)CC(C)(C)C1/C=C/C(C)=C/C=C/C(C)=C/C=C/C=C(C)/C=C/C=C(C)/C=C/C1=C(C)CC(OP(=O)(O)O)CC1(C)C` (stereo not given) [LUTEIN DIPHOSPHATE SODIUM SALT], the inhibition at 100 µM turned out to be 18% in test [1] and 0% in test [2]. For the same compound, in test [3], the inhibition at 1000 µM is 9.3%. In test [4], the inhibition at 3000 µM was found to be 72.3%. Besides, 5000 µM produced 91% inhibition in test [5].
Take `CC1=CC(OC(=O)CCC(=O)O)CC(C)(C)C1/C=C/C(C)=C/C=C/C(C)=C/C=C/C=C(C)/C=C/C=C(C)/C=C/C1=C(C)CC(OC(=O)CCC(=O)O)CC1(C)C` (stereo not given) [LUTEIN DISUCCINATE SODIUM SALT]: the inhibition at 100 µM in test [1] is 5%; in test [2] it was 0%. The compound further showed an inhibition at 1000 µM in test [3] of 13%. For the same compound, 3000 µM produced 61.7% inhibition in test [4]. In test [5], the inhibition at 5000 µM worked out at 74.7%.

The values are drawn from ChEMBL document CHEMBL1138115, “The synthesis and aqueous superoxide anion scavenging of water-dispersible lutein esters” (2006).
